Laboratory results reported in ChEMBL document CHEMBL1124106, “Synthesis of diethylenetriaminepentaacetic acid conjugated inulin and utility for cellular uptake of liposomes” (J Med Chem, 1988).
Values joined by “and” are separate entries in the source; they are usually repeats but may differ in a detail not shown here. Equal entries are not always repeated.

What was measured:
Mus musculus [1] = assay: Biodistribution in mice blood, after 12 hr of intravenous administration of 1-2 ug of compound (entrapped in bovine brain sphingomyelin/ cholesterol multilamellar vehicles); assay type: ADME, organism-based; settings: in vivo
Procedure, shortened: (§1)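 BALB/c mice (about 25 g), 3–5 per group, given 50–100 μL tail-vein injection of 111In-labeled conjugate entrapped in SM/CH (2:1 mol/mol) multilamellar vesicles, approx. 100 000 cpm; dose 1–2 μg phospholipid/g body weight. Killed by cervical dislocation at set times; blood, cumulative excretion and rinsed, blotted, weighed tissues γ-counted, blood background subtracted. Result is % injected dose ± SD.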

Mus musculus [2] = assay: Biodistribution of compound in mice kidneys after 1 hr of intravenous injection; assay type: ADME, organism-based, Kidney; settings: in vivo
Procedure, shortened: (§2)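 BALB/c mice (about 25 g), n = 4. Free ¹¹¹In- or ⁶⁷Ga-labeled compound (50–100 μL, about 100 000 cpm) was injected into a tail vein. Mice were held in separate cages and killed by cervical dislocation, with blood and cumulative excreta collected. Tissues were rinsed, blotted, weighed and γ-counted, with blood background subtracted (blood volume 8.0%). Values are % injected dose ± SD.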

Mus musculus [3] = assay: Biodistribution of compound in mice spleen after 21 hr of intravenous injection; assay type: ADME, organism-based; settings: in vivo; procedure, shortened: as §2
Mus musculus [4] = assay: Biodistribution in mice kidneys, after 1 hr of intravenous administration of 1-2 ug of compound (entrapped in bovine brain sphingomyelin/ cholesterol multilamellar vehicles); settings: in vivo
Mus musculus [5] = assay: Biodistribution of compound in mice carcass after 0.17 hr of intravenous injection; assay type: ADME, organism-based; settings: in vivo; procedure, shortened: as §2
Mus musculus [6] = assay: Biodistribution in mice spleen, after 12 hr of intravenous administration of 1-2 ug of compound (entrapped in bovine brain sphingomyelin/ cholesterol multilamellar vehicles); assay type: ADME, organism-based; settings: in vivo; procedure, shortened: as §1
Mus musculus [7] = assay: Biodistribution in mice tail, after 12 hr of intravenous administration of 1-2 ug of compound (entrapped in bovine brain sphingomyelin/ cholesterol multilamellar vehicles); assay type: ADME, organism-based; settings: in vivo
Procedure, shortened: (§3)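 BALB/c mice (about 25 g), groups of 2–5. Compound ¹¹¹In-loaded into SM/CH (2:1, mol/mol) multilamellar vesicles, given as a single tail-vein injection. Lipid dose was 1–2 μg phospholipid/g body weight, in 50–100 μL carrying about 100 000 cpm. Mice were killed by cervical dislocation. Organs were rinsed, blotted, weighed and γ-counted, with blood background subtracted. Values are % injected dose ± SD.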

Mus musculus [8] = assay: Biodistribution of compound in mice kidneys after 21 hr of intravenous injection; assay type: ADME, organism-based, Kidney; settings: in vivo; procedure, shortened: as §2
Mus musculus [9] = assay: Biodistribution in mice brain, after 24 hr of intravenous administration of 1-2 ug of compound (entrapped in bovine brain sphingomyelin/ cholesterol multilamellar vehicles); assay type: ADME, organism-based; settings: in vivo; procedure, shortened: as §1
Mus musculus [10] = assay: Biodistribution in mice skin, after 12 hr of intravenous administration of 1-2 ug of compound (entrapped in bovine brain sphingomyelin/ cholesterol multilamellar vehicles); assay type: ADME, organism-based, Zone of skin; settings: in vivo; procedure, shortened: as §1
Mus musculus [11] = assay: Biodistribution in mice skin, after 24 hr of intravenous aadministration of 1-2 ug of compound (entrapped in bovine brain sphingomyelin/ cholesterol multilamellar vehicles); assay type: ADME, organism-based, Zone of skin; settings: in vivo; procedure, shortened: as §1
Mus musculus [12] = assay: Biodistribution of compound in mice blood after 0.17 hr of intravenous injection; assay type: ADME, organism-based; settings: in vivo; procedure, shortened: as §2
Mus musculus [13] = assay: Biodistribution of compound in mice liver after 1 hr of intravenous injection; assay type: ADME, organism-based; settings: in vivo; procedure, shortened: as §2
Mus musculus [14] = assay: Biodistribution in mice carcass, after 48 hr of intravenous administrating 1-2 ug of compound (entrapped in bovine brain sphingomyelin/ cholesterol multilamellar vehicles); assay type: ADME, organism-based; settings: in vivo; procedure, shortened: as §1
[15] = Biodistribution in mice excretion, after 12 hr of intravenous administration of 1-2 ug of compound (entrapped in bovine brain sphingomyelin/ cholesterol multilamellar vehicles); assay type: ADME, organism-based; settings: mouse, excretion (excreta, not specified further), read-out: ID; procedure, shortened: as §1
Mus musculus [16] = assay: Biodistribution in mice heart, after 48 hr of intravenous administration of 1-2 ug of compound (entrapped in bovine brain sphingomyelin/ cholesterol multilamellar vehicles); assay type: ADME, organism-based; settings: in vivo; procedure, shortened: as §1
[17] = Biodistribution in mice excretion, after 1 hr of intravenous administration of 1-2 ug of compound (entrapped in bovine brain sphingomyelin/ cholesterol multilamellar vehicles); assay type: ADME, organism-based; settings: mouse, excretion (excreta, not specified further), read-out: ID; procedure, shortened: as §1
Mus musculus [18] = assay: Biodistribution in mice liver, after 48 hr of intravenous administration of 1-2 ug ofcompound (entrapped in bovine brain sphingomyelin/ cholesterol multilamellar vehicles); assay type: ADME, organism-based; settings: in vivo; procedure, shortened: as §1
Mus musculus [19] = assay: Biodistribution in mice heart, after 1 hr of intravenous administration of 1-2 ug of compound (entrapped in bovine brain sphingomyelin/ cholesterol multilamellar vehicles); assay type: ADME, organism-based; settings: in vivo; procedure, shortened: as §1
Mus musculus [20] = assay: Biodistribution in mice carcass, after 12 hr of intravenous administration of 1-2 ug of compound (entrapped in bovine brain sphingomyelin/ cholesterol multilamellar vehicles); assay type: ADME, organism-based; settings: in vivo; procedure, shortened: as §1
Mus musculus [21] = assay: Biodistribution of compound in mice tail after 21 hr of intravenous injection; assay type: ADME, organism-based; settings: in vivo; procedure, shortened: as §2
Mus musculus [22] = assay: Biodistribution in mice intestine, after 48 hr of intravenous administration of 1-2 ug of compound (entrapped in bovine brain sphingomyelin/ cholesterol multilamellar vehicles); assay type: ADME, organism-based; settings: in vivo; procedure, shortened: as §1
[23] = Biodistribution in mice excretion, after 48 hr of intravenous administration of 1-2 ug of compound (entrapped in bovine brain sphingomyelin/ cholesterol multilamellar vehicles) at; assay type: ADME, organism-based; settings: mouse, excretion (excreta, not specified further), read-out: ID; procedure, shortened: as §1
Mus musculus [24] = assay: Biodistribution in mice carcass, after 1 hr of intravenous administration of 1-2 ug ofcompound (entrapped in bovine brain sphingomyelin/ cholesterol multilamellar vehicles); assay type: ADME, organism-based; settings: in vivo; procedure, shortened: as §1
Mus musculus [25] = assay: Biodistribution in mice kidneys, after 12 hr of intravenous administration of 1-2 ug of compound (entrapped in bovine brain sphingomyelin/ cholesterol multilamellar vehicles); assay type: ADME, organism-based, Kidney; settings: in vivo; procedure, shortened: as §1
Mus musculus [26] = assay: Biodistribution in mice stomach, after 12 hr of intravenous administration of 1-2 ug of compound (entrapped in bovine brain sphingomyelin/ cholesterol multilamellar vehicles); assay type: ADME, organism-based; settings: in vivo; procedure, shortened: as §3
Mus musculus [27] = assay: Biodistribution in mice skin, after 1 hr of intravenous administration of 1-2 ug of compound (entrapped in bovine brain sphingomyelin/ cholesterol multilamellar vehicles); assay type: ADME, organism-based, Zone of skin; settings: in vivo; procedure, shortened: as §1
Mus musculus [28] = assay: Biodistribution in mice blood, after 48 hr of intravenous administration of 1-2 ug of compound (entrapped in bovine brain sphingomyelin/ cholesterol multilamellar vehicles); assay type: ADME, organism-based; settings: in vivo; procedure, shortened: as §1
Mus musculus [29] = assay: Biodistribution in mice tail, after 24 hr of intravenous administration of 1-2 ug of compound (entrapped in bovine brain sphingomyelin/ cholesterol multilamellar vehicles); assay type: ADME, organism-based; settings: in vivo; procedure, shortened: as §3
Mus musculus [30] = assay: Biodistribution in mice liver, after 1 hr of intravenous administration of 1-2 ug of compound (entrapped in bovine brain sphingomyelin/ cholesterol multilamellar vehicles); assay type: ADME, organism-based; settings: in vivo; procedure, shortened: as §1
Mus musculus [31] = assay: Biodistribution in mice leg muscle, after 48 hr of intravenous administration of compound (entrapped in bovine brain sphingomyelin/ cholesterol multilamellar vehicles); assay type: ADME, organism-based, Muscle tissue; settings: in vivo; procedure, shortened: as §1
Mus musculus [32] = assay: Biodistribution in mice blood, after 24 hr of intravenous administration of 1-2 ug of compound (entrapped in bovine brain sphingomyelin/ cholesterol multilamellar vehicles); assay type: ADME, organism-based; settings: in vivo; procedure, shortened: as §1
Mus musculus [33] = assay: Biodistribution in mice kidneys, after 48 hr of intravenous administration of 1-2 ug of compound (entrapped in bovine brain sphingomyelin/ cholesterol multilamellar vehicles); assay type: ADME, organism-based, Kidney; settings: in vivo; procedure, shortened: as §1
Mus musculus [34] = assay: Biodistribution in mice lung, after 12 hr of intravenous administration of 1-2 ug ofcompound (entrapped in bovine brain sphingomyelin/ cholesterol multilamellar vehicles); assay type: ADME, organism-based; settings: in vivo; procedure, shortened: as §1
Mus musculus [35] = assay: Biodistribution in mice intestine, after 24 hr of intravenous administration of 1-2 ug of compound (entrapped in bovine brain sphingomyelin/ cholesterol multilamellar vehicles); assay type: ADME, organism-based; settings: in vivo; procedure, shortened: as §1
Mus musculus [36] = assay: Biodistribution of compound in mice tail after 1 hr of intravenous injection; assay type: ADME, organism-based; settings: in vivo; procedure, shortened: as §2

- ID (Mus musculus [1]): 0.5%
- ID (Mus musculus [2]): 1.9% and 1.7%
- ID (Mus musculus [3]): 0.1%
- ID (Mus musculus [4]): 0.5%
- ID (Mus musculus [5]): 14.2% and 19.3%
- ID (Mus musculus [6]): 4%
- ID (Mus musculus [7]): 2.7%
- ID (Mus musculus [8]): 0.8% and 0.9%
- ID (Mus musculus [9]): 0.2%
- ID (Mus musculus [10]): 1.1%
- ID (Mus musculus [11]): 2%
- ID (Mus musculus [12]): 21.1% and 20.9%
- ID (Mus musculus [13]): 0.3% and 1.4%
- ID (Mus musculus [14]): 1.3%
- dose excreted at 12 h [15]: 0%
- ID (Mus musculus [16]): 0%
- dose excreted at 1 h [17]: 0%
- ID (Mus musculus [18]): 62.4%
- ID (Mus musculus [19]): 0%
- ID (Mus musculus [20]): 2%
- ID (Mus musculus [21]): 2.1% and 2.3%
- ID (Mus musculus [22]): 0.6%
- dose excreted at 48 h [23]: 0%
- ID (Mus musculus [24]): 4%
- ID (Mus musculus [25]): 0.4%
- ID (Mus musculus [26]): 0.2%
- ID (Mus musculus [27]): 1.6%
- ID (Mus musculus [28]): 0.4%
- ID (Mus musculus [29]): 0.9%
- ID (Mus musculus [30]): 55.1%
- ID (Mus musculus [31]): 0.3%
- ID (Mus musculus [32]): 0.4%
- ID (Mus musculus [33]): 0.4%
- ID (Mus musculus [34]): 0.1%
- ID (Mus musculus [35]): 0.8%
- ID (Mus musculus [36]): 2%
SMILES: NCCNC(=O)CN(CCN(CCN(CC(=O)O)CC(=O)O)CC(=O)O)CC(=O)O
